For data set [1], the system named is Mycobacterium tuberculosis. The data set is described as follows: Antitubercular activity against Mycobacterium tuberculosis H37Rv assessed as inhibition of microbial growth incubated by measuring turbidity for 5 days by serial microdilution based colorimetric assay. In kind it is functional. As to conditions: 120 h, dose 20 µM, time 5 day. Summed up: (§1)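 Strains grown in Middlebrook 7H9 with ADS (BSA, dextrose, NaCl) and 1% glycerol. Compounds from 40 mM DMSO stocks were two-fold serially diluted in plate broth. Inoculum was a 1/25 dilution of a mid-log culture at McFarland 1.0, about 10⁶ CFU/well. Plates sealed and held 5 days at 37 °C. MIC is the lowest concentration with no visible turbidity. Rifampicin was the control drug.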

For data set [2], the system named is Mycobacterium tuberculosis. The data set is described as follows: Antimycobacterial activity against Mycobacterium tuberculosis InhA-OE strain assessed as inhibition of microbial growth at 20 uM incubated for 5 days by serial microdilution based colorimetric assay. The data set is classed as functional. The settings on record: 120 h, time 5 day. Background: In broth dilution the organism is exposed to a series of concentrations in liquid medium.

The nature of data set [3]: Cytotoxicity against African green monkey Vero E6 cells assessed as reduction in cell viability incubated for 48 hrs by neutral red assay. In kind it is cell-based. As to conditions: Chlorocebus aethiops. Summed up: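 Vero kidney […] were seeded at 25,000 cells/well and allowed 24 h before compound was added, then incubated 48 h. Viable cells were read by neutral red uptake. IC50 was taken from log plots of growth inhibition versus concentration. Doxorubicin was the positive control and DMSO the vehicle control.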

Data set [4] is described as follows: Selectivity index, ratio of CC50 for african green monkey Vero cells to MIC for Mycobacterium tuberculosis H37Rv. The data set is classed as toxicity. The settings on record: read-out: Selectivity Index.
Data set [5] has as its system Mycobacterium tuberculosis. Briefly: Antitubercular activity against Mycobacterium tuberculosis H37Rv. In kind it is functional. Summed up: as §1
In data set [6] the test system is Mycobacterium tuberculosis. Briefly: Antitubercular activity against Mycobacterium tuberculosis H37Rv under anerobic condition. The data set is classed as functional.
Data set [7] has as its system Mycobacterium tuberculosis. Briefly: Antitubercular activity against Mycobacterium tuberculosis H37Rv under aerobic condition. In kind it is functional.

Values after ≈ are worked out from the molar mass of the structure shown. A value given as a limit tells only on which side of the number the result lay.

Usually MIC stands for the lowest concentration found to suppress growth. As for `C/C=C/C=C/C=N/N(/C=C\C(=O)OC)S(=O)(=O)c1ccc(C)cc1`, the MIC in data set [1] was 20 µM.
On to `COC(=O)/C=C/N(/N=C/c1ccc([N+](=O)[O-])cc1)S(=O)(=O)c1ccc(C)cc1`, for which, in data set [1], the minimal inhibitory concentration (MIC) was > 20 µM.
As for `COC(=O)/C=C/N(/N=C/c1ccc(-c2ccccc2)cc1)S(=O)(=O)c1ccc(C)cc1`, the MIC in data set [1] was > 20 µM.
Turning to `COC(=O)/C=C/N(/N=C/c1ccco1)S(=O)(=O)c1ccc(C)cc1`, the results for the MIC in data set [1] and in data set [2] were 5 µM and 10 µM, respectively.
As to `COC(=O)/C=C/N(/N=C/C1=CC2CC(C1)C2(C)C)S(=O)(=O)c1ccc(C)cc1` (stereo not drawn), the minimal inhibitory concentration (MIC) in data set [1] is > 20 µM.
For `COC(=O)/C=C\N(/N=C/c1ccc[nH]1)S(=O)(=O)c1ccc(C)cc1`, the MIC in data set [1] was > 20 µM.
One may read the IC50 as the concentration at which inhibition is half-maximal. For the molecule `COC(=O)/C=C/N(/N=C/c1ccc2ccccc2c1)S(=O)(=O)c1ccc(C)cc1`, the MIC in data set [1] is 1.25 µM; in data set [2], 2.5 µM. Besides, the 50% inhibitory concentration (IC50) in data set [3] was > 11.6 µM. For the same molecule, the selectivity ratio in data set [4] came out at 9.28.
For `COC(=O)/C=C\N(/N=C/c1ccco1)S(=O)(=O)c1ccc(C)cc1`, the MIC in data set [1] was 20 µM.
With `NNC(=O)c1ccncc1` [ISONIAZID], the MIC is 0.36 µM in data set [1] and > 7.3 µM in data set [2].
As for `COC(=O)/C=C/N(/N=C/c1ccc[nH]1)S(=O)(=O)c1ccc(C)cc1`, the MIC in data set [1] was > 20 µM.
Consider `COC(=O)/C=C/N(/N=C/c1ccccc1OC)S(=O)(=O)c1ccc(C)cc1`, for which the values for the minimal inhibitory concentration (MIC) in data set [1] and in data set [2] were 1.25 µM and 5 µM, respectively. In addition, the IC50 in data set [3] was > 12.2 µM. In addition, the selectivity ratio in data set [4] amounted to 9.76.
`COC(=O)/C=C/N(/N=C/C1=CCCCC1)S(=O)(=O)c1ccc(C)cc1`: the minimal inhibitory concentration (MIC) in data set [1] was 10 µM.
`O=C(N/N=C\c1ccco1)c1cc(C23CC4CC(CC(C4)C2)C3)c2ccccc2n1` gave a minimum inhibitory concentration (MIC) in data set [5] of 3.12 µg/mL (≈ 7.81 µM).
In the case of `COC(=O)/C=C/N(/N=C/c1ccccc1C(F)(F)F)S(=O)(=O)c1ccc(C)cc1`, the MIC in data set [1] turned out to be 20 µM.
Same read-out and setting: the value for `COC(=O)/C=C\N(/N=C/C1=CC2CC(C1)C2(C)C)S(=O)(=O)c1ccc(C)cc1` (stereo not drawn) was > 20 µM; that for `COC(=O)/C=C\N(/N=C/c1ccc(OC)c(OC)c1)S(=O)(=O)c1ccc(C)cc1` was > 20 µM; that for `COC(=O)/C=C\N(/N=C/c1ccc(-c2ccccc2)cc1)S(=O)(=O)c1ccc(C)cc1` was > 20 µM.
Consider `C/C=C/C=C/C=N/N(/C=C/C(=O)OC)S(=O)(=O)c1ccc(C)cc1`, for which the figures for the minimum inhibitory concentration (MIC) in data set [1] and in data set [2] were 5 µM and 10 µM, respectively.
In the case of `COC(=O)/C=C\N(/N=C/C=C/c1ccc(OC)cc1)S(=O)(=O)c1ccc(C)cc1`, the MIC in data set [1] was > 20 µM.
On the same count and under the same terms, to `COC(=O)/C=C\N(/N=C/c1ccccc1C(F)(F)F)S(=O)(=O)c1ccc(C)cc1` belongs > 20 µM; to `COC(=O)/C=C\N(/N=C/c1ccc(Br)cc1)S(=O)(=O)c1ccc(C)cc1`, > 20 µM; to `COC(=O)/C=C\N(/N=C/c1ccccc1OC)S(=O)(=O)c1ccc(C)cc1`, > 20 µM.
Regarding `COC(=O)/C=C/N(/N=C/C=C(C)C)S(=O)(=O)c1ccc(C)cc1`, the results for the MIC in data set [1] and in data set [2] were 5 µM and 10 µM, respectively.
As for `COC(=O)/C=C\N(/N=C/c1ccc([N+](=O)[O-])cc1)S(=O)(=O)c1ccc(C)cc1`, in data set [1], the minimal inhibitory concentration (MIC) is > 20 µM.
Broadly, the IC90 is the concentration at which the effect reaches the 90% level. `Cc1cc(C)nc(NNC(=O)c2ccccn2)n1` gave an MIC in data set [5] of 6.08 µg/mL (≈ 25 µM). Also, the IC90 in data set [6] amounted to 2.02 µg/mL (≈ 8.3 µM); in data set [7], 1.51 µg/mL (≈ 6.21 µM).
In the case of `COC(=O)/C=C/N(/N=C/C=C/c1ccc(OC)cc1)S(=O)(=O)c1ccc(C)cc1`, the minimum inhibitory concentration (MIC) in data set [1] stood at 10 µM.
The same measure, in the same setting: the value for `COC(=O)/C=C\N(/N=C/c1ccc2ccccc2c1)S(=O)(=O)c1ccc(C)cc1` was 20 µM; that for `COC(=O)/C=C\N(/N=C/C1=CCCCC1)S(=O)(=O)c1ccc(C)cc1` was > 20 µM.
For the molecule `CO[C@H]1/C=C/O[C@@]2(C)Oc3c(C)c(O)c4c(O)c(c(/C=N/N5CCN(C)CC5)c(O)c4c3C2=O)NC(=O)/C(C)=C\C=C\[C@H](C)[C@H](O)[C@@H](C)[C@@H](O)[C@@H](C)[C@H](OC(C)=O)[C@@H]1C` [RIFAMPIN], the MIC in data set [1] was 0.3 µM.
Consider `COC(=O)/C=C/N(/N=C/c1ccccc1)S(=O)(=O)c1ccc(C)cc1`, for which the results for the minimum inhibitory concentration (MIC) in data set [1] and in data set [2] were 1.25 µM and 2.5 µM, respectively. The 50% inhibitory concentration (IC50) in data set [3] was > 13.3 µM. Also, the selectivity ratio in data set [4] was determined as 10.6.
Take `COC(=O)/C=C\N(/N=C/c1ccccc1)S(=O)(=O)c1ccc(C)cc1`: the minimum inhibitory concentration (MIC) in data set [1] was 20 µM.
The same measure, in the same setting: to `COC(=O)/C=C/N(/N=C/c1ccc(OC)c(OC)c1)S(=O)(=O)c1ccc(C)cc1` belongs > 20 µM; to `COC(=O)/C=C/N(/N=C/c1ccc(Br)cc1)S(=O)(=O)c1ccc(C)cc1`, > 20 µM.

(Values after ChEMBL document CHEMBL4706578, “New one-pot synthesis of anti-tuberculosis compounds inspired on isoniazid” (Eur J Med Chem, 2020).)
